A short description of data set [1]: Selectivity ratio of CC50 for MDCK cells to EC50 for Influenza B virus (B/Lee/40). Type of data set: ADME, cell-based. As to conditions: dog, read-out: Ratio CC50/EC50. In a few lines:
(§1)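 Confluent MDCK monolayers were mock-infected or infected with about 50-100 PFU of influenza virus per well. At read-out the medium was removed and cells were stained with fluorescein diacetate in PBS for 20 min at 35 °C. Fluorescence was read at ex 485/em 538 nm. CC50 and EC50 were derived from the fluorescence, and the selectivity index was taken as CC50/EC50.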

In data set [2] the test system is Human alphaherpesvirus 2. Briefly: Antiviral activity against Herpes simplex virus 2 MS infected in Vero cells assessed as inhibition of virus-induced cytopathogenicity by MTT assay. Particulars: Human alphaherpesvirus 2, MS. Type of data set: functional, organism-based. In a few lines: (§2)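 MTT-based CPE assay in Vero cells with HSV-1 strain F or HSV-2 strain MS. CC50 is the concentration that reduces viability of uninfected Vero cells by 50%. EC50 is the concentration that improves viability of HSV-infected cells by 50%.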
(Protection from cytopathic effect is a common read-out in antiviral testing.)

For data set [3], the system named is Influenza A virus. In words: Antiviral activity against Influenza A virus (A/Taiwan/1/1986(H1N1)) infected in MDCK cells assessed as inhibition of virus-induced cytopathogenicity at 1 hr post-infection measured after 3 days by fluorescein-diacetate based fluorimetric analysis. Type of data set: functional, organism-based. An outline of the steps: as §1
The nature of data set [4]: Cytotoxicity against MDCK cells after 3 days by fluorescein diacetate-based fluorimetric analysis. Type of data set: cell-based, Canis lupus familiaris. As to conditions: dog. An outline of the steps: as §1
For data set [5], the system named is Influenza B virus. Briefly: Antiviral activity against Influenza B virus (B/Taiwan/2/62) infected in MDCK cells assessed as inhibition of virus-induced cytopathogenicity at 1 hr post-infection measured after 3 days by fluorescein-diacetate based fluorimetric analysis. Type of data set: functional, organism-based. In a few lines:
as §1

Data set [6] deals with Influenza B virus. In words: Antiviral activity against Influenza B virus (B/Lee/40) infected in MDCK cells assessed as inhibition of virus-induced cytopathogenicity at 1 hr post-infection measured after 3 days by fluorescein-diacetate based fluorimetric analysis. The class given is functional, organism-based. As to conditions: B/Lee/1940, MDCK. In a few lines: as §1
Data set [7] relates to Influenza B virus. Briefly: Antiviral activity against Influenza B virus (B/Brisbane/60/2008) infected in MDCK cells assessed as inhibition of virus-induced cytopathogenicity at 1 hr post-infection measured after 3 days by fluorescein-diacetate based fluorimetric analysis. Type of data set: functional, cell-based. As to conditions: B/Brisbane/60/2008, MDCK. An outline of the steps:
as §1

In data set [8] the test system is Human immunodeficiency virus 1. Briefly: Antiviral activity against Human immunodeficiency virus 1 3B infected in MT4 cells assessed as inhibition of virus-induced cytopathogenicity by MTT assay. The class given is functional, organism-based. In a few lines: (§3)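 MTT-based CPE assay in MT4 cells. CC50 is the concentration that reduces viability of uninfected MT4 cells by 50%. EC50 is the concentration that improves viability of HIV-infected cells by 50%.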

Data set [9] in a line: Cytotoxicity against human MT4 cells by MTT assay. The class given is cell-based. In a few lines:
as §3
For orientation: Tetrazolium dyes change colour on reduction, which living cells bring about.

Data set [10] can be described thus: Cytotoxicity against african green monkey Vero cells by MTT assay. The class given is cell-based. As to conditions: chlorocebus sabaeus. In a few lines: as §2
The test system of data set [11] is Influenza B virus. In words: Antiviral activity against Influenza B virus (B/Panama/45/1990) infected in MDCK cells assessed as inhibition of virus-induced cytopathogenicity at 1 hr post-infection measured after 3 days by fluorescein-diacetate based fluorimetric analysis. As to conditions: B/Panama/45/1990, MDCK. Type of data set: functional, cell-based. In a few lines: as §1

The test system of data set [12] is Human alphaherpesvirus 1. Briefly: Antiviral activity against Herpes simplex virus 1 F infected in Vero cells assessed as inhibition of virus-induced cytopathogenicity by MTT assay. The class given is functional, organism-based. As to conditions: Human alphaherpesvirus 1, strain F. In a few lines:
as §2

Data set [13] in a line: Selectivity ratio of CC50 for MDCK cells to EC50 for Influenza B virus (B/Brisbane/60/2008). Particulars: dog, read-out: Ratio CC50/EC50. The class given is ADME, cell-based. In a few lines:
as §1

Data set [14] can be described thus: Selectivity ratio of CC50 for MDCK cells to EC50 for Influenza B virus (B/Panama/45/1990). Particulars: dog, read-out: Ratio CC50/EC50. Type of data set: ADME, cell-based. In a few lines:
as §1

Data set [15] in a line: Selectivity ratio of CC50 for MDCK cells to EC50 for Influenza B virus (B/Taiwan/2/62). The class given is ADME, cell-based. Particulars: dog, read-out: Ratio CC50/EC50. An outline of the steps: as §1
Data set [16] relates to Human immunodeficiency virus 2. In words: Antiviral activity against Human immunodeficiency virus 2 ROD infected in MT4 cells assessed as inhibition of virus-induced cytopathogenicity by MTT assay. Type of data set: functional, organism-based. Particulars: Human immunodeficiency virus 2, ISOLATE ROD. An outline of the steps: as §3
In data set [17] the test system is MDCK. Briefly: Cytotoxicity against MDCK cells assessed as cell death at 500 uM after 3 days by fluorescein diacetate-based fluorimetric analysis. Particulars: dog, 72 h. Set-up: species or system Canis lupus familiaris.

Data on six molecules can be found in ChEMBL document CHEMBL2331187, “Efficient synthesis of 3H,3'H-spiro[benzofuran-2,1'-isobenzofuran]-3,3'-dione as novel skeletons specifically for influenza virus type B inhibition” (Eur J Med Chem, 2013).

With `Cc1cc2c(cc1C)C(=O)C1(OC(=O)c3ccccc31)O2` (stereo not given), the selectivity ratio in [1] is 30; in data set [13] it was 30; in data set [14], above 15; in data set [15], 30. Also, the EC50 in data set [2] was above 312 µM; in data set [3] it was 23.4 µM; in data set [5] it was 3.6 µM; in data set [6], 16.1 µM; in data set [7], 4.8 µM; in [8] it was above 158 µM. In addition, the EC50 in data set [11] was 3 µM; in [12], above 312000 nM; in data set [16], above 158 µM. In addition, in data set [4], the CC50 at 72 h was above 500 µM. The CC50 in data set [9] came to 158 µM; in data set [10], 312 µM.

`O=C1OC2(Oc3cc(F)ccc3C2=O)c2ccccc21` (stereo not given): the EC50 in data set [3] came to 100 µM; in [11], 8.2 µM. In data set [4], this molecule gave a CC50 at 72 h above 500 µM. The Activity in [17] was above 20%. Besides, the selectivity ratio in data set [14] was above 15.

Consider `COc1cc2c(cc1OC)C1(OC2=O)Oc2cc(C(C)C)ccc2C1=O` (stereo not given), for which the values for the EC50 in [3] and in [11] were above 500 µM and 33.3 µM, respectively. For the same molecule, the CC50 at 72 h in data set [4] is above 500 µM. In [17], the Activity came out at 47%. For the same molecule, in data set [14], the selectivity ratio was above 15.

As for `Nc1nc2c(ncn2COCCO)c(=O)[nH]1` [ACYCLOVIR], the EC50 stood at 58.6 µM in data set [2] and 1700 nM in data set [12]. In data set [10], this molecule displayed a CC50 above 50 µM.

Take `O=c1[nH]cnc2c1ncn2[C@H]1CC[C@@H](CO)O1` [DIDANOSINE]: the EC50 is 7.8 µM in data set [8] and 34.7 µM in [16]. Also, the CC50 in data set [9] is above 500 µM.

Regarding `Nc1ccn([C@H]2CC[C@@H](CO)O2)c(=O)n1` [ZALCITABINE], the EC50 in data set [8] and in data set [16] was 0.4 µM throughout. The molecule also returned a CC50 in data set [9] of 75.2 µM.

As usually defined, the EC50 is the concentration giving half of the maximal effect. As a reminder, the CC50 is the concentration at which the toxic effect on the cells reaches its halfway point.
